Data on 6 compounds can be found in ChEMBL document CHEMBL4706601, “The endocannabinoid system dual-target ligand N-cycloheptyl-1,2-dihydro-5-bromo-1-(4-fluorobenzyl)-6-methyl-2-oxo-pyridine-3-carboxamide improves disease severity in a mouse model of multiple sclerosis” (Eur J Med Chem, 2020).

For assay [1], the target named is T1, Cannabinoid receptor 1 (Homo sapiens, UniProt P21554). Put plainly: Displacement of [3H]CP55940 from recombinant human CB1R expressed in CHO cell membranes incubated for 90 mins. On the set-up: species or system Membrane.
Assay [2] deals with T2, Cannabinoid receptor 2 (Homo sapiens, UniProt P34972). Put plainly: Displacement of [3H]CP55940 from recombinant human CB2R expressed in CHO cell membranes incubated for 90 mins. On the set-up: species or system Membrane. On the technique in general: Displacement assays read how much labelled ligand stays bound in the presence of the test substance.
Assay [3] deals with T3, Fatty-acid amide hydrolase 1 (Homo sapiens, UniProt O00519).
T3 sequence (O00519 whole entry): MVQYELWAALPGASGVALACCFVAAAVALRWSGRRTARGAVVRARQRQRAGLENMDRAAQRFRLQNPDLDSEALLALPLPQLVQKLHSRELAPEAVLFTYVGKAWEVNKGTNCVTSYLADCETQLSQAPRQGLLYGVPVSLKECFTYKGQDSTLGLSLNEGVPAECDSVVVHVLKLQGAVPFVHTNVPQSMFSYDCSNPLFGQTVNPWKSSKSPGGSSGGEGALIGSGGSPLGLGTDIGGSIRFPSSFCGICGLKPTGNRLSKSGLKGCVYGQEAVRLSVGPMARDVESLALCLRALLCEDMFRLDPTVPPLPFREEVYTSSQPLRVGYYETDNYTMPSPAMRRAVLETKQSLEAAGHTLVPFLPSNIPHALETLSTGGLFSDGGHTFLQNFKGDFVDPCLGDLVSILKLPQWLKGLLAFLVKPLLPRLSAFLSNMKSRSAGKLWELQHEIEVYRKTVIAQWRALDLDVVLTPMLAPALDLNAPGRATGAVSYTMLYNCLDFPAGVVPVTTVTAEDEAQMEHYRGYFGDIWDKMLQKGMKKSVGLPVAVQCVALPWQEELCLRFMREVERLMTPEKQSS
Put plainly: Inhibition of FAAH in human U937 cells using [ethanolamine-1-3H]AEA as substrate preincubated for 15 mins followed by substrate addition and measured after 15 mins by liquid scintillation spectroscopy. The assay is classed as cell-based, U-937. The method, boiled down:
(§1)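 Intact U937 cells, 10^6 per condition, pre-incubated with compound 15 min at 37 °C with shaking (screen at 10 μM; full curves for hits). Substrate: 1 μM AEA with 1 nM [3H]AEA (FAAH) or 10 μM 2-OG with 5 nM [3H]2-OG (MAGL), 15 min at 37 °C. Stopped with CHCl3:MeOH 1:1, aqueous tritium counted; mean ± SD, ≥3 experiments in triplicate.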

Another assay deals with T4, Monoglyceride lipase (Homo sapiens, UniProt Q99685).
T4 sequence (Q99685 whole entry): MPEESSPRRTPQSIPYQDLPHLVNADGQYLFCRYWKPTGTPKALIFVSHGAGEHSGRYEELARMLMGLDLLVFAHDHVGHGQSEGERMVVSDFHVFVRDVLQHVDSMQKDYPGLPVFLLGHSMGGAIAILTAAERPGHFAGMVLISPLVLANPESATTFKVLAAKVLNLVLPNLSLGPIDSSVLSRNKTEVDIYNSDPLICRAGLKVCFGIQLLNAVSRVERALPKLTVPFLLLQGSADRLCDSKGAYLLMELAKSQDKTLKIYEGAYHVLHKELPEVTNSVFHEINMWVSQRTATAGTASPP
Put plainly: Inhibition of MAGL in human U937 cells using [glycerol-1,2,3-3H]2-OG as substrate preincubated for 15 mins followed by substrate addition and measured after 15 mins by liquid scintillation spectroscopy. The assay is classed as cell-based, U-937. In a few lines:
as §1

Assay [4] deals with T5, Monoacylglycerol lipase ABHD6 (Homo sapiens, UniProt Q9BV23).
T5 sequence (Q9BV23 whole entry): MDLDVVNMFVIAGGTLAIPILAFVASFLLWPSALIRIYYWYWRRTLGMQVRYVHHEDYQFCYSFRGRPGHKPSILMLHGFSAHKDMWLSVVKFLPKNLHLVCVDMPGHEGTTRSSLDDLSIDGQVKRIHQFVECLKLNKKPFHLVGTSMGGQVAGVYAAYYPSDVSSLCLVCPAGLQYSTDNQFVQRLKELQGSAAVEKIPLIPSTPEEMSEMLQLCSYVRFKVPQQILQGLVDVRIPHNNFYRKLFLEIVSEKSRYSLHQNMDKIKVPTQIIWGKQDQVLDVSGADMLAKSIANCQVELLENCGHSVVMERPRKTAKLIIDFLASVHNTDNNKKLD
Kind of assay: Inhibition of human ABHD6 expressed in HEK293 cells using 2-OG as substrate preincubated for 30 mins followed by substrate addition and measured after 5 mins by liquid scintillation spectroscopy. The assay is classed as cell-based. The method, boiled down:
(§2)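 Homogenates (40 µg) from HEK293 stably expressing hABHD6 or hABHD12 pre-incubated with compound 30 min at 37 °C in […], 0.1% BSA, pH 7.6; then 10 μM 2-OG for 5 min at 37 °C. Aqueous phase tritium counted after CHCl3:MeOH stop; no-enzyme blanks and non-transfected HEK293 hydrolysis subtracted. Controls WWL70 10 μM, THL 20 μM.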

Assay [5] deals with T6, Lysophosphatidylserine lipase ABHD12 (Homo sapiens, UniProt Q8N2K0).
T6 sequence (Q8N2K0 whole entry): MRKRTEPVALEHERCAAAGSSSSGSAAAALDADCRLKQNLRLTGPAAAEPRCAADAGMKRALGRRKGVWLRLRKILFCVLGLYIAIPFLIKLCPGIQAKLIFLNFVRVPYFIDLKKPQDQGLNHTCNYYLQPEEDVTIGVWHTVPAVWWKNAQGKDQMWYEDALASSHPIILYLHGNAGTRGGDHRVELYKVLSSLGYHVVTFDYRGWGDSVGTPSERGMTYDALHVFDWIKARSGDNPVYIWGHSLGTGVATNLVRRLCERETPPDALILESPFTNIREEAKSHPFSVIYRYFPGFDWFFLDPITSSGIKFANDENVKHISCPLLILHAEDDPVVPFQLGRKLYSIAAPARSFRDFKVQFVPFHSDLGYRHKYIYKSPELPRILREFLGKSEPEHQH
Kind of assay: Inhibition of human ABHD12 expressed in HEK293 cells using 2-OG as substrate preincubated for 30 mins followed by substrate addition and measured after 5 mins by liquid scintillation spectroscopy. The assay is classed as cell-based. In a few lines: as §2

The target of assay [6] is T1, Cannabinoid receptor 1. Put plainly: Agonist activity at human CB1R expressed in CHO cell membranes after 90 mins by [35S]GTPgammaS assay. In kind it is functional, Membrane. The method, boiled down:
(§3)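 In-house CHO membranes expressing hCB1 or hCB2 (10 µg) in 50 mM Tris-HCl, 3 mM MgCl2, 0.2 mM EDTA, 100 mM NaCl, 0.5% fatty-acid-free BSA, pH 7.4, with 10 μM GDP and 0.1 nM [35S]GTPγS. Incubated 90 min at 30 °C; antagonist pre-incubated 30 min. Nonspecific binding with 10 μM GTPγS; bound label by filtration and counting; ≥3 experiments in triplicate.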
In general terms: Binding of GTPγS marks nucleotide exchange on a G protein.

Assay [7] concerns the target T2, Cannabinoid receptor 2. Put plainly: Agonist activity at human CB2R expressed in CHO cell membranes after 90 mins by [35S]GTPgammaS assay. The assay is classed as functional, Membrane. In a few lines: as §3
For the next assay, the species on record is Homo sapiens. Put plainly: Selectivity index, ratio of Ki for human CB1R expressed in CHO cell membranes to Ki for human CB2R expressed in CHO cell membranes. The assay is classed as cell-based.

T1 sequence (P21554 whole entry): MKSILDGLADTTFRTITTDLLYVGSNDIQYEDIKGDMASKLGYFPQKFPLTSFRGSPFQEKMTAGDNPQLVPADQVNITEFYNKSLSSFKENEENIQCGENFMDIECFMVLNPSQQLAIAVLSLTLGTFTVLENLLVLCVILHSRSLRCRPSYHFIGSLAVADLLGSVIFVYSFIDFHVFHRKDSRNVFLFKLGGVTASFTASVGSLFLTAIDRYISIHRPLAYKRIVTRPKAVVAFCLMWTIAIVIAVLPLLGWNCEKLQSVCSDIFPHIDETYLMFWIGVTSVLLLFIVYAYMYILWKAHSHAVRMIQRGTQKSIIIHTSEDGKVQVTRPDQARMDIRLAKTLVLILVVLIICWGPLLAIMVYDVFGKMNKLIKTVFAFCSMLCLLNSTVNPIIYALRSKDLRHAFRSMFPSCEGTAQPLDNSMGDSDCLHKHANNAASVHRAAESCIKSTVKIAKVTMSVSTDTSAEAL
T2 sequence (P34972 whole entry): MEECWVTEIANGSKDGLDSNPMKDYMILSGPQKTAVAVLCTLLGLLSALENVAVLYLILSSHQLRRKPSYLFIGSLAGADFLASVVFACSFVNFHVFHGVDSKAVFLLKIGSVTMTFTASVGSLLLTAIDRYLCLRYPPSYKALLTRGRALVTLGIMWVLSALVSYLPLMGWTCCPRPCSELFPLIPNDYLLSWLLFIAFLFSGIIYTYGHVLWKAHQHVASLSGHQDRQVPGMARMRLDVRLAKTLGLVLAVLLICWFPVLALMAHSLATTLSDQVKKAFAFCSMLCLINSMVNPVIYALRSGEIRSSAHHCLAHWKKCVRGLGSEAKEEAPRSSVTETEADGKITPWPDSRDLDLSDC

Regarding `COc1ccc(-c2cc(C(=O)NC3CCCCCC3)c(OCc3ccc(F)cc3)nc2C)cc1`, the Ki at Cannabinoid receptor 1 [1] is greater than 10 µM; on Cannabinoid receptor 2 [2], 0.919 µM. The IC50 is greater than 10 µM in assay [3], greater than 10 µM on Monoglyceride lipase, 0.53 µM in assay [4] and greater than 10 µM in assay [5].

On to `CO[C@@H]1O[C@H](CNC(=O)c2cc(Br)c(C)n(Cc3ccc(F)cc3)c2=O)[C@H](O)[C@H](O)[C@H]1O`, for which the Ki at Cannabinoid receptor 1 [1] and at Cannabinoid receptor 2 [2] was greater than 10 µM throughout. In addition, the IC50 (in [3]; at Monoglyceride lipase; in assay [4]; in assay [5]) was greater than 10 µM throughout.

For `CC(=O)N[C@@H]1[C@@H](O)[C@H](O)[C@@H](CO)O[C@H]1NC(=O)c1cc(Br)c(C)n(Cc2ccc(F)cc2)c1=O`, the Ki at Cannabinoid receptor 1 [1] and at Cannabinoid receptor 2 [2] was greater than 10 µM throughout. The IC50 (in [3]; against Monoglyceride lipase; in assay [4]; in assay [5]) was greater than 10 µM each time.

As for `Cc1ccc(C(=O)NC2CCCCCC2)c(=O)n1Cc1ccc(F)cc1`, the Ki is 0.0377 µM at Cannabinoid receptor 1 [1] and 0.0047 µM on Cannabinoid receptor 2 [2]. The IC50 (in [3]; at Monoglyceride lipase; in assay [4]; in assay [5]) was greater than 10 µM in each case. For the same compound, the EC50 stood at 0.0404 µM at Cannabinoid receptor 1 [6] and 0.00415 µM at Cannabinoid receptor 2 [7].

For the compound `Cc1c(Cl)cc(C(=O)NC2CCCCCC2)c(=O)n1Cc1ccc(F)cc1`, the figures for the Ki on Cannabinoid receptor 1 [1] and at Cannabinoid receptor 2 [2] were 0.0037 µM and 0.0043 µM, respectively. The IC50 in assay [3] was 5.9 µM; against Monoglyceride lipase, greater than 10 µM; in assay [4], greater than 10 µM; in assay [5], greater than 10 µM. The EC50 at Cannabinoid receptor 1 [6] is 0.00112 µM; at Cannabinoid receptor 2 [7], 0.0033 µM. The Ratio Ki in the assay listed under Homo sapiens amounted to 0.86.

For the compound `Cc1nc(OCc2ccc(F)cc2)c(C(=O)NC2CCCCCC2)cc1-c1ccc(F)cc1`, the Ki on Cannabinoid receptor 1 [1] was 4.6 µM; at Cannabinoid receptor 2 [2], 0.531 µM. The IC50 (in [3]; at Monoglyceride lipase; in [4]; in assay [5]) was greater than 10 µM each time.

The term Ki denotes the equilibrium dissociation constant of an inhibitor or competing ligand from its target. For orientation: IC50 means the concentration that gives 50% inhibition. The EC50 is the midpoint of the concentration-response curve. A lower EC50 goes with greater potency.
